Measurements reported in ChEMBL document CHEMBL1138793, “A three-dimensional in silico pharmacophore model for inhibition of Plasmodium falciparum cyclin-dependent kinases and discovery of different classes of novel Pfmrk specific inhibitors” (J Med Chem, 2004).
Where “and” joins values, the source holds several entries; their conditions need not be identical. Equal entries are not always repeated.

Target: T1, Protein kinase Pfmrk (Plasmodium falciparum, UniProt P90584)
T1 sequence (P90584 whole entry): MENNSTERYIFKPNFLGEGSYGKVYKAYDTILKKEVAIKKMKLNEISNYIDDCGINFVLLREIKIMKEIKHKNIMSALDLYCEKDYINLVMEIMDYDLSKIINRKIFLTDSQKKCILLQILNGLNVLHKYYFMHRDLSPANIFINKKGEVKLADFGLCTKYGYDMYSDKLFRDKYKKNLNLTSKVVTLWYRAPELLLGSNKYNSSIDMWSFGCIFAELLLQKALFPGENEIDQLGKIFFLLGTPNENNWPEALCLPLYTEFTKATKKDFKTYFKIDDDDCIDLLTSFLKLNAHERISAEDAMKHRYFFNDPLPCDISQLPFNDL
Test: Inhibition of Plasmodium falciparum cyclin-dependent kinase
Method in brief: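 Recombinant 6xHIS-tagged Plasmodial CDK (3.0 μg) expressed in E. coli, assayed with 2.0 μg GST-tagged cyclin Pfcyc-1 and 5.0 μg RNA polymerase II CTD substrate in 40 mM Hepes pH 7.5, 30 mM MnCl₂, 2.0 mM DTT. Enzyme and compound preincubated 5 min at 30 °C. Reaction started with [γ-32P]ATP plus 12.5 μM ATP, run 35 min at 30 °C. Filter plate washed with phosphoric acid, counted by scintillation. Triplicates; IC50 from concentration range.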

`O=C1Nc2ccccc2/C1=C\c1ccc(C(F)(F)F)cc1` showed an IC50 of 138 µM.

`Cc1cc(Cl)ccc1NC(=O)c1cccc([N+](=O)[O-])c1` showed an IC50 of 69 µM.

Compound `CCOC(=O)c1cc([N+](=O)[O-])ccc1Cl` has an IC50 of 87 µM.

Work on `O=C1c2cc([N+](=O)[O-])ccc2-n2c1nc1ncccc1c2=O` yielded an IC50 of 0.13 µM.

With `CCOC(=O)/C(=C\c1ccccn1)C(=O)c1ccc([N+](=O)[O-])cc1` the IC50 was 61 µM.

Compound `O=C1Nc2ccccc2/C1=C/C(=O)c1ccccc1` has an IC50 of 4 µM.

Work on `O=c1cc(-c2ccc(O)cc2)oc2cc(O)cc(O)c12` [APIGENIN] yielded an IC50 of 7 µM.

Work on `O=S(=O)(O)c1cc(O)c(/N=N/c2ccc(O)cc2O)c2ccccc12` yielded an IC50 of 11 µM.

`O=C1Nc2ccc([N+](=O)[O-])cc2C1=O` [5-NITROISATIN] showed an IC50 of 5.9 µM.

Work on `NC(=S)NC1(c2ccccc2)OC(=O)c2ccccc21` (stereo unspecified) yielded an IC50 of 70 µM.

`COc1ccc(-c2nnc(N(CCO)CCO)o2)cc1` was tested, and the IC50 was 35.8 µM.

`NNC(Cc1c[nH]c2ccccc12)C(=O)O` (stereo unspecified) showed an IC50 of 182 µM.

`O=[N+]([O-])c1cc(S(=O)(=O)Nc2ccc(C(F)(F)F)cc2)sc1Cl` gave an IC50 of 2.5 µM.

In the case of `O=c1c(O)c(-c2cc(O)c(O)c(O)c2)oc2cc(O)cc(O)c12` [MYRICETIN], the IC50 is reported as 157 µM.

`O=C1NC(=O)/C(=C2/C(=O)Nc3ccc(F)cc32)S1` gave an IC50 of 30 µM.

`CC1NN=C(c2ccccc2)C1[N+](=O)[O-]` (stereo unspecified) showed an IC50 of 394 µM.

`Cn1cnc2c(NCc3ccccc3)nc(NCCO)nc21` [OLOMOUCINE] gave an IC50 of 1100 µM.

`O=C(CCl)Nc1nc2c(Cl)cccc2s1` was tested, and the IC50 was 38 µM and 38.3 µM.

`O=C1Nc2ccc([N+](=O)[O-])cc2/C1=C/c1ccccc1O` was tested, and the IC50 was 35 µM.

Compound `Cn1cc(C(=O)C(C)(C)N)c2ccccc21` has an IC50 of 46.2 µM.

With `O=C1/C(=C/c2ccccn2)CCc2ccccc21` the IC50 was 17 µM.

`O=C(Cl)c1c2c(nc3c(Cl)cc(Cl)cc13)-c1ccc(Cl)cc1CC2` was tested, and the IC50 was 25 µM.

Work on `N#C/C(=C1\OC(=O)N(c2ccc(Cl)cc2)C1=O)c1ccc(Cl)cc1` yielded an IC50 of 14 µM.

Work on `CCN(CC)CCCC(C)Nc1ccnc2cc(Cl)ccc12` (stereo unspecified) [CHLOROQUINE] yielded an IC50 of 150 µM.

Work on `OC(c1cc(C(F)(F)F)nc2c(C(F)(F)F)cccc12)C1CCCCN1` (stereo unspecified) [MEFLOQUINE] yielded an IC50 of 12 µM.

`Cc1ccc(C(=O)/C=C2\C(=O)Nc3ccc(Br)cc32)cc1` showed an IC50 of 2.9 µM.

`O=c1c(-c2ccc(O)cc2)coc2cc(O)cc(O)c12` [GENISTEIN] was tested, and the IC50 was 93 µM.

`O=C1c2cc(F)ccc2-n2c1nc1ncccc1c2=O` gave an IC50 of 4.7 µM.

`O=C1c2ccc(Cl)cc2-n2c1nc1ncccc1c2=O` gave an IC50 of 3.5 µM.

`O=C(/C=C/c1ccccn1)c1ccc([N+](=O)[O-])cc1` showed an IC50 of 18 µM.

`O=C(/C=C/c1ccccc1)c1cccc([N+](=O)[O-])c1` gave an IC50 of 10 µM.

In the case of `COc1ccc2c(c1)/C(=C1\SC(=S)NC1=O)C(=O)N2`, the IC50 is reported as 17.1 µM.

`CN1C(=O)/C(=C\C(=O)c2ccc(Br)cc2)c2ccccc21` was tested, and the IC50 was 29 µM.

Compound `CC(=O)Nc1ccc(C(=O)/C=C/c2ccccc2)cc1` has an IC50 of 17 µM.

`CN(C)CCCn1cc(C2=C(c3c[nH]c4ccccc34)C(=O)NC2=O)c2ccccc21` [GF-109203] gave an IC50 of 24 µM.

`O=C(N=C(S)Nc1cc([N+](=O)[O-])ccc1O)c1ccc(Cl)cc1Cl` was tested, and the IC50 was 10 µM.
